Experimental data pooled from the literature.
Each line is one published result; the experiments were not run side by side.
LRRK2: Leucine-rich repeat serine/threonine-protein kinase 2 (LRRK2, Homo sapiens, UniProt Q5S007)
LRRK2 G2019S: Leucine-rich repeat serine/threonine-protein kinase 2 (LRRK2, Homo sapiens, UniProt Q5S007, G2019S)

`COc1cc(N2CCN(C)CC2)ccc1Nc1ncc2c(n1)N(C)c1ccccc1C(=O)N2C` gave an IC50 of 29 nM (LRRK2; enzyme activity, inhibitor).
With `C[C@@H]1CN(c2cc(-c3nn(C)c4ccc(OC5(C)CC5)cc34)ncn2)C[C@H](C)O1` the EC50 was > 50000 nM (LRRK2; target engagement in cells, BRET).
`CC(Cc1ccc(O)c(O)c1)C(C)Cc1ccc(O)c(O)c1` (stereo not drawn) has an IC50 of 210 nM (LRRK2 G2019S; enzyme activity, inhibitor, radiometric).
The Kd of `Cc1cnc(-c2ccc(-c3ccc(NC(=O)Nc4c(F)cc(F)cc4F)cc3F)c3c2C(=O)NC3)[nH]1` is reported as 260 nM (LRRK2; binding, competition with immobilised ligand).
`COc1cc(N2CCN(C)CC2)ccc1Nc1ncc2c(n1)N(C)c1ccccc1C(=O)N2` has an IC50 of 70 nM (LRRK2; enzyme activity, inhibitor).
`O=c1ccc2cc(O)c(O)cc2o1` has an IC50 of 1730 nM (LRRK2; enzyme activity, inhibitor, radiometric).
For `CC(=O)NC1CCN(c2ncnc3[nH]cc(-c4cccc(Cl)c4)c23)CC1`, the IC50 was 1100 nM (LRRK2; enzyme activity in cells, inhibitor).
For `CN(C(=O)c1cnn2cccnc12)c1cc2c(cc1N1CCOCC1)C(=O)N(C[C@@H](F)C(C)(C)O)C2`, the EC50 was > 50000 nM (LRRK2; target engagement in cells, BRET).
The IC50 of `O=C(/C=C/c1ccc(O)c(O)c1)O[C@H](Cc1ccc(O)c(O)c1)C(=O)O` is reported as 496 nM (LRRK2 G2019S; enzyme activity, inhibitor, radiometric).
